# Bioassay records deposited in PubChem by several laboratories.
# SKKanGAS inh: SKKanGAS growth inhibition; S. pyogenes SKKanGAS, kanamycin growth, BacTiter-Glo, 6 h; inhibition, % at 7.5 µM; actives 1.3% (n = 300,000);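 active = mean replicate score, as percent of positive control median, at least 50; inconclusive = mean below 50 but one replicate at or above 50; inactive = mean and every replicate below 50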;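 note: strain carries kanamycin resistance gene driven by streptokinase promoter and grows in 40 µg/ml kanamycin; loss of luminescence reflects streptokinase promoter inhibition or plain growth inhibition; 0% = median of DMSO wells and 100% = positive control at its reference dose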
# aSyn UTR inh: 5' untranslated region of α-synuclein, MLPCN primary screen | actives 0.82% (n = 300,000) | alpha-synuclein 5'UTR reporter, inhibitor activity | inhibition, % (tested at 7.5 µM); in the data active = inhibition above about 60%; inconclusive = no clear call, values can overlap the other calls;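 note: H4 neuroglioblastoma cells stably carrying SNCA 5'UTR luciferase fusion; 0% = DMSO wells and 100% = positive control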
# Mdm2-MdmX inh: human Mdm2/MdmX binding inhibition | O15151+Q00987 | SaOS-2 split-luciferase Mdm2/MdmX complementation, luminescence | inhibition, % at 8 µM | actives 3% (n = 330,000) | AID 485346;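 active = inhibition of at least 50% at 8 µM in the primary screen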
# Target sequence (O15151 whole entry, looked up): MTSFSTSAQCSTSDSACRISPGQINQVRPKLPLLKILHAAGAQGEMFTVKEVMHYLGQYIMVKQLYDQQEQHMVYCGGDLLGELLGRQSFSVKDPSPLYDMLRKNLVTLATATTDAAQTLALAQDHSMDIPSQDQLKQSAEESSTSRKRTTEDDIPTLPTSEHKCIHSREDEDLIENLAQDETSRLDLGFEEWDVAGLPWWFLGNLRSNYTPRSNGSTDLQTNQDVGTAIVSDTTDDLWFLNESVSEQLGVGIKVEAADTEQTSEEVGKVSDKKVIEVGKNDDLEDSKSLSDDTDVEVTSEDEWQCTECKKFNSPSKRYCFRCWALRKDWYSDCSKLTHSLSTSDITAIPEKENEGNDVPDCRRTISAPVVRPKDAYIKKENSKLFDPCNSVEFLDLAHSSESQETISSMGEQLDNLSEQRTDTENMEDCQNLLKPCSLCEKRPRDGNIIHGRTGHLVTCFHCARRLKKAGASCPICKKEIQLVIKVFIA
# Target sequence (Q00987 whole entry, looked up): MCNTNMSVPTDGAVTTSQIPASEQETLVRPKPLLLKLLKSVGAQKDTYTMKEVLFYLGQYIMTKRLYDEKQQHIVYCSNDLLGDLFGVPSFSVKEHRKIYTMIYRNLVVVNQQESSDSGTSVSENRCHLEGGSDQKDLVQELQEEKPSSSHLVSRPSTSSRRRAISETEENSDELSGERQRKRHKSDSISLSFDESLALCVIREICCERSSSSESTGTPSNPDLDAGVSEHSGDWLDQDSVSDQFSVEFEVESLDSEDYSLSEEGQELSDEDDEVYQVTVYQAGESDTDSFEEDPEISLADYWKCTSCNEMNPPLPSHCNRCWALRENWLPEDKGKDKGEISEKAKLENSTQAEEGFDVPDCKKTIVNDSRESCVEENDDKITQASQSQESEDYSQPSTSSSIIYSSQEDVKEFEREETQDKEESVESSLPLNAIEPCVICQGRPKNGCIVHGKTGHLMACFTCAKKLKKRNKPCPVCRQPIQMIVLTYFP
# CSC inhib: cancer stem cell inhibition. cancer stem cell-like cells viability, luminescence. inhibition, % at 7.5 µM. actives 1.1% (n = 300,000). AID 2717; in the data active = inhibition above about 75%; inconclusive = no clear call, values can overlap the other calls; tested in HMLE shEcad cells
# T cruzi inh: T. cruzi replication inhibition; T. cruzi beta-gal in NIH3T3, luminescence, 90 h; AID 1885; actives 1.4% (n = 300,000); inhibition, % (test concentration not listed);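 active = mean inhibition across valid replicates above about 55%, limit read from the data; inconclusive = mean below that limit but half or more replicates reach it; inactive = mean below it, under half of replicates reach it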;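 note: signal also drops with host cell toxicity which is not excluded here; 0% = plate median of DMSO wells and 100% = zero luminescence signal; higher percent means less beta-gal luminescence so fewer parasites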
#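 Material: NIH/3T3 host cells with β-galactosidase reporter T. cruzi; Input: 5,000 host fibroblasts per well; Medium: DMEM, 2% fetal bovine serum; Compound: 50 nL DMSO compound solution per well; Schedule: 3 h host attachment, then at least 90 h co-culture; Detection: luminescent β-galactosidase signal after 60 min lysis.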
# * = called active by the depositor; ? = inconclusive; / = not tested or not shown. An excerpt weighted towards active compounds, which were near 5.4% of everything screened.
SMILES,SKKanGAS inh,aSyn UTR inh,Mdm2-MdmX inh,CSC inhib,T cruzi inh
CCc1ccc(S(=O)(=O)/N=C2\C=C(NS(=O)(=O)c3ccccc3)C(=O)c3ccccc32)cc1,63*,-2,7,/,-6
COc1ccc(N=C2S/C(=C\c3ccc(OC(C)C(=O)O)c(OC)c3)C(=O)N2CCc2c[nH]c3ccccc23)cc1 (configuration not stated),?,-29,-1,/,-15
CCn1c(=O)c(C(=O)Nc2ccccc2C)c(O)c2ccccc21,-3,-81,7,-7,-11
Cc1cc(OCC(=O)Nc2cc(C(C)(C)C)on2)ccc1[N+](=O)[O-],-4,8,8,-6,0
Cc1ccc(S(=O)(=O)N(CC(=O)Nc2ccc(C(N)=O)cc2)C(=O)N2CCN(C)CC2)cc1,-3,3,-13,0,-12
Cc1cc(C)cc(NC(=O)CSc2nc3c(oc4ccccc43)c(=O)n2-c2ccccc2)c1,15,47,17,6,55*
O=C(Nc1ccccc1F)NC1CC1,7,1,4,1,3
CNS(=O)(=O)/C=C/c1ccccc1,-17,6,-1,-6,-12
O=[N+]([O-])c1nn(-c2ccc3c(c2)OCCO3)n(O)c1=NC1CCCC1,11,-108,-100,-5,90*
COc1ccc(S(=O)(=O)N2CCN(c3ccc(F)cc3)CC2)cc1C(=O)N1CCCC1,6,-1,11,7,20
O=C(NC(=S)NNC(=O)c1ccccc1[N+](=O)[O-])c1ccc(Br)cc1,63*,-14,12,8,-13
Cc1ccccc1C(=O)N/N=C/c1ccc([N+](=O)[O-])s1,11,93*,14,/,50
FC(F)(F)c1ccc(-c2noc(CN3CCCN(C4CCCCC4)CC3)n2)cc1,-4,0,28,106*,37
CS(=O)(=O)c1cccc(NC(=O)c2ccc(Cl)c(Cl)c2)c1,-4,-60,20,-16,58*
NC(=O)c1ccsc1NC(=O)COC(=O)c1ccc([N+](=O)[O-])o1,/,/,-7,/,/
COc1cc(C2=NOC(C(=O)NCc3cccs3)C2)cc(OC)c1OC (configuration not stated),-8,24,43,66,4
CCN(CC)CCCOC(=O)c1ccc(OC)cc1O,5,11,18,6,84*
CC(C)(C)NC(=O)C(c1c[nH]c2ccccc12)N(C(=O)Cn1nnc(-c2ccc(Cl)cc2)n1)c1ccccc1F (configuration not stated),24,18,37,33,55*
CC(C(=O)Nc1ccc(F)c(F)c1F)N(C)CC(=O)Nc1ccccc1Br (configuration not stated),22,21,17,-5,102*
COCc1cc(CN2CCCC2)c(O)c2ncccc12,0,?,38,36,64*
COc1ccc(/C=C2/CCc3ccccc3C2=O)cc1CN1CCOCC1,2,16,2,5,57*
O=C(NCCCN1CCOCC1)c1ccc(Sc2ccccc2Cl)c([N+](=O)[O-])c1,-7,9,22,52,12
COc1ccc(CNc2ncnc3cc(Cl)ccc23)cc1OC,6,19,/,/,17
C[C@H](CO)N1C[C@H](C)[C@@H](CN(C)Cc2ccc(Cl)c(Cl)c2)Oc2c(NS(=O)(=O)c3cccs3)cccc2C1=O,/,/,25,-16,/
CN1C(=O)/C(=C/c2ccc(C(F)(F)F)cc2)Sc2ccc(C(=O)N3CCN(c4ccccn4)CC3)cc21,104*,13,23,-10,44
SMILES,SKKanGAS inh,aSyn UTR inh,Mdm2-MdmX inh,CSC inhib,T cruzi inh
Cc1ccnc(SCC(=O)c2ccc(Br)cc2)c1C#N,-13,-198,-106,/,74*
CCOc1ccc(C(=O)OCC(=O)NC2CCCCCCC2)cc1,/,/,20,/,/
Cc1cc(C)n(Cc2ccc(NC(=O)c3ccc(COc4ccccc4Br)cc3)cc2)n1,20,4,36,125*,60*
O=C(Nc1nnc(-c2ccc(Cl)cc2)o1)c1cccc(N2C(=O)CCC2=O)c1,70*,9,24,5,-4
CSc1n[nH]c2nc3c(c(=O)n12)C1(CCCCC1)Cc1ccccc1-3,60*,-8,13,4,5
O=C(Nc1nnc(C2=COCCO2)o1)c1ccc(Br)cc1,101*,3,-12,23,14
COc1ccc(O)c(/C=N/NC(=O)c2ccc(N3CCCC3=O)cc2)c1,-1,42,31,43,-18
CC(C)N1C(=O)CCC1C(=O)NCCc1ccccc1 (configuration not stated),6,1,18,-4,-5
CN1Cc2cc(C(=O)c3ccccc3O)cnc2NC1=O,5,-5,23,-7,-6
O=C(N/N=C/c1ccccn1)c1ccc(Br)cc1,-3,-19,2,15,0
NC(=O)CC(NC(=O)c1ccc(Br)cc1)c1ccc(N2CCCCCC2)c([N+](=O)[O-])c1 (configuration not stated),16,-36,25,123*,10
CCOC(=O)C1(Cc2ccccc2C(F)(F)F)CCN(C(C)CCn2cccn2)CC1 (configuration not stated),-4,-14,3,-3,68*
Brc1ccc(-c2cn3nc4c(nc3n2)CCCC4)cc1,11,93*,22,-2,7
O=C(O)C[C@H](O)C[C@H](O)/C=C/c1c(C2CC2)nc2ccccc2c1-c1ccc(F)cc1,-1,104*,/,/,2
c1ccc(-c2sc3ccccc3c2-c2ccc(OCCN3CCOCC3)cc2)cc1,/,/,7,86*,/
Cc1cc(C(=O)N/N=C/c2ccc([N+](=O)[O-])s2)c2ccccc2n1,13,-4,26,/,61*
NC(=O)c1ccc(NC(=O)COC(=O)C2COc3ccccc3O2)cc1 (configuration not stated),/,/,8,-13,/
Cc1c(C)n2c(SCC(=O)N3CCN(c4ccccc4)CC3)nnc2[nH]c1=O,-10,-2,2,-13,-11
N#Cc1cccc(NC(=O)CCc2ccc(S(=O)(=O)N3CCOCC3)cc2)c1,/,/,4,-11,/
COc1ccc(CN(C)C(=O)c2cccc(Oc3ccccc3)c2)c(OC)c1OC,-3,12,18,6,13
Nc1c(C(=O)c2ccccc2)sc2nsc(SCCN3CCCC3)c12,25,-87,19,89*,55*
CCC(C)(C)NC(=O)C(c1ccc(OC)cc1)N(Cc1cccs1)C(=O)CCC(=O)Nc1cc(C)on1 (configuration not stated),/,/,-14,-5,/
O=C(CSc1nnc(NC2CC2)s1)NN1C(=O)NC2(CCCCC2)C1=O,/,/,10,/,/
NC(=O)c1ccccc1OCc1nnc(-c2ccccc2Br)o1,0,-57,-15,5,2
Cc1ccc2c(c1)C(=O)CC(O)(C(F)(F)F)O2 (configuration not stated),-6,17,-18,-15,-12
